experiment: Toxicity liver stage against HepG2, at 10uM; type: cell-based; parameters: test concentration 10 uM, cell line HepG2-A16-CD81EGFP; details: human, HepG2-A16-CD81EGFP cells; read-out: INHIBITION
Outline: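 Uninfected HepG2-A16-CD81EGFP cells, 3 × 10^3 per well, 1536-well, plated on prespotted compound at 10 μM final, parasite-free screening media added to match infected plates; puromycin 10 μM positive, DMSO 0.5% negative; run in parallel with 48 h PbLuc assay at 37 °C, 5% CO2; viability by CellTiter-Glo luminescence, normalized to controls.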

Row | SMILES | cytotoxicity at 10 µM
1 | CC(C)[C@H](NC(=O)N1CCC(Cc2ccccc2)CC1)C(=O)O | -7.44%
2 | O=C(NC[C@H]1OC[C@@H](NC2CCC(F)(F)CC2)[C@@H]1O)N1CCOCC1 | -0.0603%
3 | CNC(=O)[C@@H]1[C@@H](c2ccccc2)CN2CCN(Cc3cc(C)no3)C[C@H]12 | 5.94%
4 | Cc1cc(C)n2c(CCCNS(=O)(=O)c3cccs3)nnc2n1 | 1.57%
5 | COCC(=O)NCc1nn(CCN2CCCC2)c(=O)c2ccccc12 | -18.9%
6 | O=C(NC[C@H]1OC[C@@H]2CCN(c3ncccn3)C[C@@H]21)c1ccnnc1 | 7.37%
7 | CCOCC1CN(Cc2cc(C)on2)Cc2cn(C)nc21 (stereo not given) | 13.6%
8 | O=C(NCc1cccnc1)C1=NOC2(CCN(C3CCOCC3)C2)C1 (stereo not given) | -1.63%
9 | O=C(c1ccccc1)N1CC[C@H]2C[C@H](c3nccs3)O[C@@H]2C1 | 8.39%
10 | O=C(C1=CCCC1)N1C[C@H](Oc2cccnc2)[C@H]2OCCC[C@H]21 | -8.42%
11 | CS(=O)(=O)NC[C@]12COC[C@H]1CN(C(=O)c1ccccc1)C2 | 1.44%
12 | O=C(Nc1ccccc1)c1n[nH]c(-n2cnnc2)n1 | 9.37%
13 | Cc1nn(C)c(C)c1CNC(=O)c1cc(NC(=O)C2CC2)n(C)n1 | 5.31%
14 | CCOCc1cccc(S(=O)(=O)Nc2ncc(C)s2)c1 | 6.38%
15 | CCCNC(=O)C(C)n1nc(-c2ccc(C)o2)cc(N)c1=O (stereo not given) | -1.15%
16 | CSc1nnc(CNC(=O)Nc2ccccc2F)n1C | 4.09%
17 | O=C(NCC1CCCO1)c1cc(-c2cccnc2)c2cnccc2n1 (stereo not given) | 15.2%
18 | NC(=O)c1ccc(C2CN(Cc3ccc(F)cc3)CCO2)nc1 (stereo not given) | 18.6%
19 | CC[C@H](Cn1ncc2ccccc2c1=O)NC(=O)c1ccccn1 | -4.27%
20 | O=C(C1CC1)N1C[C@H]2CCCN(S(=O)(=O)c3ccc(Cl)s3)[C@H]2C1 | 8.26%
21 | CCCN1C[C@H](NC(=O)c2cccs2)[C@@H](c2ccc(OC)cc2)C1 | -9.96%
22 | O=C(c1cccnc1)N1CCOC(c2ccc(-c3cncnc3)cn2)C1 (stereo not given) | -16%
23 | Cc1nc(NC2CCCC2)cc(C2CCN2C(=O)c2ccccc2)n1 (stereo not given) | -6.31%
24 | Cc1ccc(S(=O)(=O)NC(CO)CC(C)C)cc1N(C)C (stereo not given) | -0.996%
25 | CC(=O)c1cccc(OCC(=O)N(CC(C)C)C2CCN(C)CC2)c1 | -17.6%
26 | CN(C)C(=O)CCC[S+]([O-])Cc1ccc(F)c(F)c1 (stereo not given) | 12.2%
27 | CC(C)(NS(C)(=O)=O)C(=O)NCCc1csc2ccccc12 | 0.694%

Row | SMILES | cytotoxicity at 10 µM
28 | CC(C)CC(=O)N1Cc2ccccc2CC1C(=O)Nc1nccs1 (stereo not given) | -135%
29 | Cn1c(CN2CCCC(N3CCNC3=O)C2)cc(=O)n(C)c1=O (stereo not given) | -5.6%
30 | CC(NCCc1nccn1Cc1ccccc1)c1cccs1 (stereo not given) | 3.68%
31 | CCCC(C#N)NC(=O)CCCOc1cccc(F)c1 (stereo not given) | -44.1%
32 | C1CCC(CNC2CCCN(Cc3noc(C4CC4)n3)C2)CC1 (stereo not given) | -4.15%
33 | CCOc1cc(CN(C)CCCO)ccc1OC(F)F | -14.1%
34 | CCn1cnnc1C1CCN(C(=O)c2ccnc(N(C)C)c2)CC1 | 8.2%
35 | O=C(CC1CN(Cc2ccccc2)CCO1)Nc1ccsc1 (stereo not given) | -16.4%
36 | CC(C)NC(=O)CCNC(=O)c1cc(F)ccc1NS(C)(=O)=O | -4.24%
37 | CCN(C(=O)NCCc1ccccc1Cl)C(C)CS(C)(=O)=O (stereo not given) | 8.83%
38 | COc1cc(F)c(S(=O)(=O)N2c3ncccc3NC(=O)C2C)cc1OC (stereo not given) | -1.92%
39 | Cc1cccc(OCC(=O)N(Cc2ccncc2)C2CC2)c1 | -40.4%
40 | NC(=O)NC(CC(=O)NCCc1cccc(F)c1)c1cccs1 (stereo not given) | 1.55%
41 | COCc1cccc(NC(C)C(=O)N(C)Cc2ccccc2)c1 (stereo not given) | -0.42%
42 | NC(=O)C1CCN(Cn2nc(-c3ccccc3)oc2=O)CC1 | -16.8%
43 | Cc1n[nH]cc1CNc1ccc2c(c1)N(C(=O)OC(C)(C)C)CCC2 | -1.97%
44 | CC1CCN(CCNC(=O)c2cncnc2C(C)C)CC1 | -12%
45 | O=C(Cc1ccccc1)N1CCC2(CC1)CC(Nc1cnccn1)CO2 (stereo not given) | 5.1%
46 | CS(=O)(=O)N1C[C@@H]2CCN(C(=O)c3cscn3)[C@@H]2C1 | 9.79%
47 | O=C(NCC1Cn2nnc(-c3ccncc3)c2CO1)c1ccc[nH]1 (stereo not given) | 1.6%
48 | CC(C)NC(=O)N1CC[C@@H]2CN(Cc3ccccc3)S(=O)(=O)[C@@H]2CC1 | 9.62%
49 | O=C(c1ccncc1)N1CCCn2c(CN3CCCCC3)nnc2C1 | -5.77%
50 | O=C(c1ccnnc1)N1C[C@@H](OCC2CCOCC2)[C@H]2OCCC[C@H]21 | -4.66%
51 | CC(C)[C@@H]1CN(C(=O)NCc2ccco2)C[C@H]1N(C)C | 12.7%
52 | CCC[C@H]1CN(C2CCOCC2)C[C@@H]1NC(=O)CCCn1ccnc1 | 8.06%
53 | COc1ccc(C(=O)N2C[C@@H](O)[C@H](NCc3ncccc3C)C2)cc1 | 0.225%
54 | O=C(NCC1CCCCO1)c1cc(Cn2cnc3ccccc32)[nH]n1 (stereo not given) | -11.3%

Row | SMILES | cytotoxicity at 10 µM
55 | CC(C)S(=O)(=O)N1CCCC(c2nnc(Cn3ccnc3)n2C)C1 (stereo not given) | -2.83%
56 | COc1ccccc1OC1CN(C(=O)C(c2ccccc2F)N(C)C)C1 (stereo not given) | 3.91%
57 | CCc1cc(C(=O)NCC2CCN(Cc3cccc(C#N)c3)C2)on1 (stereo not given) | 4.98%
58 | CCC(Nc1ncccn1)c1cccnc1 (stereo not given) | 5.84%
59 | O=C(CCc1nc(Cl)n[nH]1)N1C[C@H](CO)C[C@H](CN2CCCC2)C1 | 0.77%
60 | COc1cccc([C@H]2CN(C(=O)c3noc4c3CCCC4)C[C@@H]2N)c1 | 2.57%
61 | Cc1cc(C)n(C2CN(C(=O)Cn3c(=O)c(C)nc4ccccc43)C2)n1 | -7.59%
62 | COCCC1(C(=O)O)CCCN(CCc2ccccc2)C1 (stereo not given) | 10.6%
63 | CCn1cnc(NC(=O)N2CCC(c3ccc(F)cc3)C2)n1 (stereo not given) | 4.17%
64 | Cc1nc(CNc2nc(-c3ccco3)nc3c2CCNCC3)n[nH]1 | -9.08%
65 | C[C@@H]1CN(C(=O)C2(Cn3cccn3)CC2)CC[C@@]1(O)C1CCOCC1 | 3.48%
66 | CCC(C)N(Cc1cccnc1)Cc1ccccc1Cn1cccn1 (stereo not given) | -43%
67 | Cc1ccc(C(C(=O)NCc2cc(C)[nH]n2)N(C)C)cc1 (stereo not given) | -0.671%
68 | CCCNS(=O)(=O)c1ccc(C(=O)NC(CC)c2cnn(C)c2)cc1 (stereo not given) | 6.1%
69 | CCc1cc(N[C@H]2CCC[C@H]2O)n2nccc2n1 | -4%
70 | Cn1cc2ncn(CCNc3cccnc3)c(=O)c2n1 | 2.52%
71 | COc1ccc(C(=O)N2C[C@@H](CN3CCOCC3)[C@@H](CO)C2)c(C)c1 | -13.8%
72 | O=C(O)[C@@H]1CN(C(=O)c2ccc3[nH]nnc3c2)C[C@H]1c1cccc(F)c1 | -8.66%
73 | O=C(c1ccc(F)c(F)c1)N1CCCC(Nc2ccc(F)cc2)C1 (stereo not given) | -12.1%
74 | O=S(=O)(N1CCCC1)N1CCCCC1CCc1ccccc1 (stereo not given) | -5.65%
75 | COc1cccc(N2CCN(C(=O)[C@H](O)C3CCCCC3)CC2=O)c1 | -14.1%
76 | Cc1nccnc1N1CCC2(CCCN(C3CCOCC3)C2=O)C1 (stereo not given) | -8.8%
77 | O=C(c1ccc(N2CCOCC2)nc1)N1CCCC(n2cccn2)C1 (stereo not given) | -11.2%
78 | Cc1cnn(C2CCCN(C(=O)Cc3ccc4c(c3)CCO4)C2)c1 (stereo not given) | -5.83%
79 | Cc1cccc(C(=O)N2CCCN(Cc3cnn(C)c3)CC2)n1 | -10.5%
80 | COc1cccc(-n2c(C)cc(C(=O)NS(C)(=O)=O)c2C)c1 | -6%
81 | c1cnc(Nc2cncc(C3CCCN3)n2)cn1 (stereo not given) | -8.69%

Row | SMILES | cytotoxicity at 10 µM
82 | Cc1cccc(CN2CCCCC2c2n[nH]cc2-c2cc(C)no2)c1 (stereo not given) | 6.5%
83 | Cc1cc(C[C@@H]2COC[C@H]2NCc2ccc(C(F)(F)F)cc2)on1 | -18.7%
84 | CN1CCN(C[C@H]2OC[C@@H]3CCN(C(=O)c4cnccn4)C[C@@H]32)CC1 | 12%
85 | Fc1cnc(N2CC[C@@H]3O[C@@H](COCc4cccnc4)CC[C@@H]32)nc1 | 10.1%
86 | COc1c(CNCc2nnc3n2CCCCC3)c(C)nn1C | 9.03%
87 | COCC1CN(C(=O)c2cccn2C)Cc2c1cnn2CC1CC1 (stereo not given) | 8.07%
88 | COCC1c2c(cnn2C)CCN1Cc1ccc(C)cc1 (stereo not given) | 45%
89 | CN(C)C(=O)c1nn(C)c2c1CN(Cc1ccc(F)cc1)C2 | -9.88%
90 | Cc1nnc([C@H]2C[C@@H]3CCN(Cc4ccc(C)o4)C[C@H]3O2)[nH]1 | -2.1%
91 | CCc1ccc(CN2CCc3c(nnn3C)C2COC)cc1 (stereo not given) | 7.28%
92 | CNC(=O)c1cc(C2CCCN2)n[nH]1 (stereo not given) | -11.9%
93 | CCc1nccn1-c1cccc(C2CCCN2)n1 (stereo not given) | -5.77%
94 | c1csc(CN2CCCC3(COCCN(Cc4c[nH]nn4)C3)C2)c1 (stereo not given) | 5.1%
95 | c1ccc(CN2CC[C@]3(C[C@@H](Oc4ccccn4)CO3)C2)nc1 | -1.88%
96 | O=C(Cc1ccsc1)N1C[C@@H]2OCCN(CC3CC3)[C@@H]2C1 | 10.1%
97 | CCOCC1CN(S(=O)(=O)CC)Cc2cnn(CC3CC3)c21 (stereo not given) | 9.55%
98 | O=c1c2sccc2nc2n1CCN(Cc1ccc(F)c(F)c1)CC2 | -26%
99 | O=C(C1CCOCC1)N1C[C@@H]2C[C@@H](c3nc(C4CC4)cs3)O[C@@H]2C1 | -10.1%
100 | CN(Cc1ccco1)[C@@H]1CN(Cc2ccc(F)cc2)C[C@@H]2CCCO[C@@H]21 | 2.91%
101 | Cn1nnc2c1C(COCc1ccccn1)CN(C(=O)c1cccs1)C2 (stereo not given) | -11.2%
102 | CC(C)CN1C[C@@H]2C[C@H](C(=O)NC3CCC3)[C@H](C1)O2 | 2.37%
103 | CC(C)CN1C[C@@H]2C[C@H](C(=O)N3CCCC3)[C@H](C1)O2 | 3.17%
104 | O=S(=O)(c1cccnc1)N1C[C@H]2CC[C@@H](C1)N(Cc1ccccn1)C2 | -0.807%
105 | Cn1cc(CCC(=O)N2C[C@@H]3CC[C@H]2CN(Cc2ccccc2)C3)cn1 | -1.97%

Source: ChEMBL document CHEMBL4513216, “Probing the Open Global Health Chemical Diversity Library for Multistage-Active Starting Points for Next-Generation Antimalarials” (ACS Infect Dis, 2020)
